Consider five compounds from ChEMBL document CHEMBL1145515, “In Vitro activities of isepamicin, other aminoglycosides, and capreomycin against clinical isolates of rapidly growing mycobacteria in Taiwan” (2007).

Values after ≈ are worked out from the molar mass of the structure shown.

Usually MIC50 stands for an inhibitory concentration at the 50% level, which refers to growth in some studies and to a panel of isolates in others. The low end stands for higher susceptibility, the high end for lower susceptibility. As usually defined, the MIC90 is the lowest concentration that inhibits either 90% of growth or 90% of the strains tested, depending on the study. A lower MIC90 goes with higher susceptibility. What is called MIC is the lowest concentration found to suppress growth. Higher therefore signals weaker potency.

What all share (format): functional
The subject of one assay is Mycobacteroides chelonae. As to the kind of experiment: Antimicrobial activity against Mycobacterium chelonae after 3 to 5 days by broth microdilution method. In outline: (§1)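 Clinical isolates subcultured on Trypticase soy agar with 5% sheep blood, 30°C, 72 h. Colonies suspended in cation-supplemented Mueller-Hinton broth to a final inoculum of 5 × 10^5 CFU/ml. Twofold serial dilutions made in the same broth, final well concentrations 0.25 to 128 μg/ml. Trays incubated at 30°C; MIC read after 3 to 5 days.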
A general note: Broth dilution looks for growth in wells or tubes with falling amounts of substance.

Assay [1] deals with Mycolicibacterium fortuitum. As to the kind of experiment: Antimicrobial activity against Mycobacterium fortuitum V13 isolate after 3 to 5 days by broth microdilution method. In outline:
as §1

Assay [2] deals with Mycobacteroides abscessus. As to the kind of experiment: Antimicrobial activity against Mycobacterium abscessus R49 isolate after 3 to 5 days by broth microdilution method. In a few lines:
as §1

Assay [3] has as its system Mycobacteroides abscessus. As to the kind of experiment: Antimicrobial activity against Mycobacterium abscessus NTU459 isolate after 3 to 5 days by broth microdilution method. In a few lines: as §1
The test system of assay [4] is Mycobacteroides abscessus. Description: Antimicrobial activity against Mycobacterium abscessus R54 isolate after 3 to 5 days by broth microdilution method. In outline:
as §1

Assay [5] relates to Mycobacteroides abscessus. Description: Antimicrobial activity against Mycobacterium abscessus R51 isolate after 3 to 5 days by broth microdilution method. In a few lines: as §1
Assay [6] relates to Mycobacteroides abscessus. As to the kind of experiment: Antimicrobial activity against Mycobacterium abscessus CH10 isolate after 3 to 5 days by broth microdilution method. In a few lines:
as §1

Assay [7] relates to Mycobacteroides abscessus. As to the kind of experiment: Antimicrobial activity against Mycobacterium abscessus NTU446 isolate after 3 to 5 days by broth microdilution method. In outline:
as §1

The test system of assay [8] is Mycobacteroides abscessus. As to the kind of experiment: Antimicrobial activity against Mycobacterium abscessus R31 isolate after 3 to 5 days by broth microdilution method. In a few lines:
as §1

Assay [9] concerns Mycobacteroides abscessus. Description: Antimicrobial activity against Mycobacterium abscessus after 3 to 5 days by broth microdilution method. In a few lines: as §1
Assay [10] concerns Mycobacteroides abscessus. As to the kind of experiment: Antimicrobial activity against Mycobacterium abscessus V120 isolate after 3 to 5 days by broth microdilution method. In outline:
as §1

The subject of assay [11] is Mycobacteroides abscessus. Description: Antimicrobial activity against Mycobacterium abscessus R50 isolate after 3 to 5 days by broth microdilution method. In a few lines: as §1
For assay [12], the system named is Mycobacteroides abscessus. Description: Antimicrobial activity against Mycobacterium abscessus R39 isolate after 3 to 5 days by broth microdilution method. In outline: as §1
The subject of assay [13] is Mycolicibacterium fortuitum. Description: Antimicrobial activity against Mycobacterium fortuitum after 3 to 5 days by broth microdilution method. In outline: as §1
Assay [14] concerns Mycobacteroides abscessus. As to the kind of experiment: Antimicrobial activity against Mycobacterium abscessus NTU445 isolate after 3 to 5 days by broth microdilution method. In a few lines:
as §1

Assay [15] has as its system Mycobacteroides abscessus. As to the kind of experiment: Antimicrobial activity against Mycobacterium abscessus R47 isolate after 3 to 5 days by broth microdilution method. In a few lines:
as §1

Assay [16] deals with Mycolicibacterium fortuitum. As to the kind of experiment: Antimicrobial activity against Mycobacterium fortuitum V146 isolate after 3 to 5 days by broth microdilution method. In a few lines: as §1
Assay [17] has as its system Mycobacteroides abscessus. As to the kind of experiment: Antimicrobial activity against Mycobacterium abscessus R53 isolate after 3 to 5 days by broth microdilution method. In outline:
as §1

The test system of assay [18] is Mycobacteroides abscessus. Description: Antimicrobial activity against Mycobacterium abscessus R65 isolate after 3 to 5 days by broth microdilution method. In a few lines:
as §1

For assay [19], the system named is Mycolicibacterium fortuitum. As to the kind of experiment: Antimicrobial activity against Mycobacterium fortuitum V61 isolate after 3 to 5 days by broth microdilution method. In outline: as §1
For assay [20], the system named is Mycobacteroides abscessus. Description: Antimicrobial activity against Mycobacterium abscessus R61 isolate after 3 to 5 days by broth microdilution method. In outline:
as §1

Consider `NC[C@H]1O[C@H](O[C@H]2C(O)[C@@H](O[C@H]3O[C@H](CO)[C@@H](O)[C@H](N)[C@H]3O)[C@H](N)C[C@@H]2N)[C@H](N)C[C@@H]1O` (single isomer, unassigned) [TOBRAMYCIN], for which the results for the MIC50 (with Mycobacteroides chelonae; in assay [9]; in assay [13]) were 16 µg/mL (≈ 34.2 µM), 8 µg/mL (≈ 17.1 µM) and 16 µg/mL (≈ 34.2 µM), respectively. Besides, the values for the MIC90 (with Mycobacteroides chelonae; in assay [9]; in assay [13]) were 32 µg/mL (≈ 68.4 µM), 16 µg/mL (≈ 34.2 µM) and 64 µg/mL (≈ 137 µM), respectively. Further, the MIC in assay [1] is 128 µg/mL (≈ 274 µM); in [2] it was 16 µg/mL (≈ 34.2 µM); in assay [3] it was 8 µg/mL (≈ 17.1 µM); in [4], 32 µg/mL (≈ 68.4 µM); in assay [5], 32 µg/mL (≈ 68.4 µM); in assay [6], > 128 µg/mL. The minimum inhibitory concentration (MIC) in [7] was 4 µg/mL (≈ 8.56 µM); in assay [8] it was > 128 µg/mL; in assay [10], 16 µg/mL (≈ 34.2 µM); in [11] it was 16 µg/mL (≈ 34.2 µM); in assay [12] it was 32 µg/mL (≈ 68.4 µM); in [14] it was 16 µg/mL (≈ 34.2 µM). The MIC in assay [15] was 16 µg/mL (≈ 34.2 µM); in [16], 64 µg/mL (≈ 137 µM); in [17], 8 µg/mL (≈ 17.1 µM); in assay [18], 16 µg/mL (≈ 34.2 µM); in assay [19] it was 64 µg/mL (≈ 137 µM); in [20], 16 µg/mL (≈ 34.2 µM).

As to `CN[C@@H]1[C@H](O[C@H]2[C@H](O[C@H]3[C@H](O)[C@@H](O)[C@H](N=C(N)N)[C@@H](O)[C@@H]3N=C(N)N)O[C@@H](C)[C@]2(O)C=O)O[C@@H](CO)[C@H](O)[C@H]1O` (stereo in doubt) [STREPTOMYCIN], the MIC50 is 64 µg/mL (≈ 110 µM) with Mycobacteroides chelonae, 128 µg/mL (≈ 220 µM) in assay [9] and 64 µg/mL (≈ 110 µM) in [13]. Also, the MIC90 was 128 µg/mL (≈ 220 µM) with Mycobacteroides chelonae, > 128 µg/mL in assay [9] and 128 µg/mL (≈ 220 µM) in assay [13]. For the same compound, the MIC in [1] was 128 µg/mL (≈ 220 µM); in [2], 128 µg/mL (≈ 220 µM); in [3] it was > 128 µg/mL; in [4] it was > 128 µg/mL; in assay [5] it was > 128 µg/mL; in [6], > 128 µg/mL. The MIC was > 128 µg/mL in [7]; > 128 µg/mL in assay [8]; 128 µg/mL (≈ 220 µM) in assay [10]; > 128 µg/mL in [11]; > 128 µg/mL in assay [12]; > 128 µg/mL in assay [14]. Besides, the minimum inhibitory concentration (MIC) in assay [15] was > 128 µg/mL; in assay [16] it was > 128 µg/mL; in assay [17] it was 128 µg/mL (≈ 220 µM); in [18], > 128 µg/mL; in [19] it was > 128 µg/mL; in [20] it was > 128 µg/mL.

`NCC[C@H](O)C(=O)N[C@@H]1C[C@H](N)[C@@H](O[C@H]2O[C@H](CN)[C@@H](O)[C@H](O)[C@H]2O)[C@H](O)[C@H]1O[C@H]1O[C@H](CO)[C@@H](O)[C@H](N)[C@H]1O` [AMIKACIN]: the MIC50 in the assay with Mycobacteroides chelonae came out at 8 µg/mL (≈ 13.7 µM); in assay [9], 16 µg/mL (≈ 27.3 µM); in assay [13] it was 1 µg/mL (≈ 1.71 µM). Moreover, the MIC90 with Mycobacteroides chelonae was found to be 8 µg/mL (≈ 13.7 µM); in [9], 32 µg/mL (≈ 54.6 µM); in assay [13], 4 µg/mL (≈ 6.83 µM). Besides, the MIC was 4 µg/mL (≈ 6.83 µM) in assay [1]; 32 µg/mL (≈ 54.6 µM) in [2]; 32 µg/mL (≈ 54.6 µM) in [3]; 32 µg/mL (≈ 54.6 µM) in [4]; 32 µg/mL (≈ 54.6 µM) in [5]; > 128 µg/mL in assay [6]. Further, the MIC in assay [7] was 32 µg/mL (≈ 54.6 µM); in [8] it was > 128 µg/mL; in [10] it was 32 µg/mL (≈ 54.6 µM); in assay [11] it was 32 µg/mL (≈ 54.6 µM); in assay [12], 64 µg/mL (≈ 109 µM); in assay [14], 32 µg/mL (≈ 54.6 µM). Moreover, the MIC in assay [15] worked out at 32 µg/mL (≈ 54.6 µM); in assay [16], 4 µg/mL (≈ 6.83 µM); in assay [17], 32 µg/mL (≈ 54.6 µM); in assay [18] it was 32 µg/mL (≈ 54.6 µM); in assay [19], 4 µg/mL (≈ 6.83 µM); in assay [20], 32 µg/mL (≈ 54.6 µM).

Turning to `CN[C@@H]1[C@@H](O)[C@@H](O[C@@H]2[C@@H](O)[C@H](O[C@H]3O[C@H](CN)[C@@H](O)[C@H](O)[C@H]3O)[C@@H](N)C[C@H]2NC(=O)[C@@H](O)CN)OC[C@]1(C)O` [ISEPAMICIN], the MIC50 with Mycobacteroides chelonae is 4 µg/mL (≈ 7.02 µM); in assay [9], 8 µg/mL (≈ 14 µM); in [13], 8 µg/mL (≈ 14 µM). For the same compound, the MIC90 against Mycobacteroides chelonae was determined as 8 µg/mL (≈ 14 µM); in [9] it was 16 µg/mL (≈ 28.1 µM); in assay [13], 16 µg/mL (≈ 28.1 µM). The MIC is 64 µg/mL (≈ 112 µM) in [1]; 8 µg/mL (≈ 14 µM) in [2]; 32 µg/mL (≈ 56.2 µM) in [3]; 16 µg/mL (≈ 28.1 µM) in [4]; 16 µg/mL (≈ 28.1 µM) in assay [5]; > 128 µg/mL in assay [6]. Further, the MIC in [7] was 16 µg/mL (≈ 28.1 µM); in assay [8], > 128 µg/mL; in assay [10] it was 8 µg/mL (≈ 14 µM); in [11], 16 µg/mL (≈ 28.1 µM); in assay [12] it was 32 µg/mL (≈ 56.2 µM); in assay [14] it was 32 µg/mL (≈ 56.2 µM). For the same compound, the MIC in [15] was 16 µg/mL (≈ 28.1 µM); in [16] it was 32 µg/mL (≈ 56.2 µM); in assay [17], 16 µg/mL (≈ 28.1 µM); in assay [18], 16 µg/mL (≈ 28.1 µM); in assay [19], 32 µg/mL (≈ 56.2 µM); in assay [20], 16 µg/mL (≈ 28.1 µM).

As for `NC[C@H]1O[C@H](O[C@H]2[C@H](O)[C@@H](O[C@H]3O[C@H](CO)[C@@H](O)[C@H](N)[C@H]3O)[C@H](N)C[C@@H]2N)[C@H](O)[C@@H](O)[C@@H]1O` [KANAMYCIN], the MIC50 against Mycobacteroides chelonae came out at 4 µg/mL (≈ 8.26 µM); in [9], 8 µg/mL (≈ 16.5 µM); in assay [13], 8 µg/mL (≈ 16.5 µM). The MIC90 in the assay with Mycobacteroides chelonae came to 8 µg/mL (≈ 16.5 µM); in assay [9], 8 µg/mL (≈ 16.5 µM); in assay [13] it was 32 µg/mL (≈ 66 µM). Also, the MIC in assay [1] is > 128 µg/mL; in assay [2], 4 µg/mL (≈ 8.26 µM); in assay [3], 16 µg/mL (≈ 33 µM); in assay [4], 8 µg/mL (≈ 16.5 µM); in assay [5], 16 µg/mL (≈ 33 µM); in [6], > 128 µg/mL. Moreover, the minimum inhibitory concentration (MIC) in assay [7] was 8 µg/mL (≈ 16.5 µM); in assay [8] it was > 128 µg/mL; in assay [10] it was 8 µg/mL (≈ 16.5 µM); in assay [11] it was 8 µg/mL (≈ 16.5 µM); in [12], 16 µg/mL (≈ 33 µM); in assay [14], 16 µg/mL (≈ 33 µM). In addition, the MIC in assay [15] was found to be 8 µg/mL (≈ 16.5 µM); in [16], 32 µg/mL (≈ 66 µM); in assay [17], 4 µg/mL (≈ 8.26 µM); in [18], 8 µg/mL (≈ 16.5 µM); in assay [19] it was 32 µg/mL (≈ 66 µM); in assay [20] it was 8 µg/mL (≈ 16.5 µM).
